Legend:
[1] = Selectivity index, ratio of CC50 for human Huh-7 cells to EC50 for HCV genotype 1b Con1 expressing NS3 protease
Procedure, shortened: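 Selectivity index = CC50/EC50. EC50 from a luciferase-read Con1 subgenomic replicon assay in Huh-7 (GS4.1) cells.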

Hepatitis C virus = experiment: Antiviral activity against HCV genotype 1b Con1 expressing NS3 protease infected in human Huh-7 cells assessed as reduction in viral RNA replication after 72 hrs by luciferase reporter gene assay; assay type: functional, cell-based, Hepacivirus hominis; conditions: genotype 1b Con1, Huh-7, 72 h
[2] = Cytotoxicity against human HuH7 cells assessed as reduction in cell viability; assay type: cell-based, Huh-7
Liver = experiment: Dose normalized AUC (0 to 24 hrs) in mouse liver assessed as 2'-C-MeUTP level at 10 mg/kg, po administered as single dose; assay type: ADME, organism-based; conditions: in vivo
Procedure, shortened: (§1)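 Mice given a single oral 10 mg/kg dose. Triphosphate measured in liver and parent nucleoside in plasma. AUC expressed as dose-normalized AUC (AUC per mg/kg).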

Plasma = experiment: Dose normalized AUC (0 to 24 hrs) in mouse plasma assessed as 2'-C-MeU level at 10 mg/kg, po administered as single dose; assay type: ADME, organism-based; conditions: in vivo; procedure, shortened: as §1
[3] = Inhibition of wild-type HCV genotype 1b NS5B RNA dependent RNA polymerase; parameters: species or system Hepatitis C virus subtype 1b
Procedure, shortened: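 Biochemical assay using wild-type genotype 1b HCV NS5B polymerase. IC50 was derived from percent inhibition versus concentration data.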

CCOC(=O)[C@@H](CC(C)C)N[P@](=O)(OC[C@H]1O[C@@H](n2ccc(=O)[nH]c2=O)[C@](C)(Cl)[C@@H]1O)Oc1ccccc1
Ratio CC50/EC50 [1]: >1 | EC50 (Hepatitis C virus): > 100000 nM

C[C@@]1(Cl)[C@H](O)[C@@H](CO)O[C@H]1n1ccc(=O)[nH]c1=O
CC50 [2]: > 100 µM | EC50 (Hepatitis C virus): 57000 nM

CCOC(=O)[C@H](CC(C)C)N[P@](=O)(OC[C@H]1O[C@@H](n2ccc(=O)[nH]c2=O)[C@](C)(Cl)[C@@H]1O)Oc1ccccc1
AUC/dose (Liver): 270 pmol·h/g | Ratio CC50/EC50 [1]: >344 | EC50 (Hepatitis C virus): 291 nM | AUC/dose (Plasma): 2100 pmol·h/mL

CC(C)OC(=O)[C@H](C)N[P@@]1(=O)OC[C@H]2O[C@@H](n3ccc(=O)[nH]c3=O)[C@](C)(Cl)[C@@H]2O1
AUC/dose (Liver): 520 pmol·h/g | Ratio CC50/EC50 [1]: >25 | EC50 (Hepatitis C virus): 4020 nM | AUC/dose (Plasma): 1100 pmol·h/mL

CC(C)OC(=O)[C@@H](C)N[P@@]1(=O)OC[C@H]2O[C@@H](n3ccc(=O)[nH]c3=O)[C@](C)(Cl)[C@@H]2O1
AUC/dose (Liver): 2400 pmol·h/g | Ratio CC50/EC50 [1]: >3 | EC50 (Hepatitis C virus): 31800 nM | AUC/dose (Plasma): 770 pmol·h/mL

CCOC(=O)[C@H](CC(C)C)N[P@@](=O)(OC[C@H]1O[C@@H](n2ccc(=O)[nH]c2=O)[C@](C)(Cl)[C@@H]1O)Oc1ccccc1
AUC/dose (Liver): 220 pmol·h/g | Ratio CC50/EC50 [1]: >40 | EC50 (Hepatitis C virus): 2490 nM | AUC/dose (Plasma): 940 pmol·h/mL

CCCCOC(=O)[C@@H](C)N[P@@](=O)(OC[C@H]1O[C@@H](n2ccc(=O)[nH]c2=O)[C@](C)(Cl)[C@@H]1O)Oc1ccccc1
AUC/dose (Liver): 8400 pmol·h/g | Ratio CC50/EC50 [1]: >46 | EC50 (Hepatitis C virus): 2180 nM | AUC/dose (Plasma): 1700 pmol·h/mL

CC(C)OC(=O)[C@@H](C)N[P@](=O)(OC[C@H]1O[C@@H](n2ccc(=O)[nH]c2=O)[C@](C)(Cl)[C@@H]1O)Oc1ccccc1
AUC/dose (Liver): 3750 pmol·h/g | Ratio CC50/EC50 [1]: >10 | EC50 (Hepatitis C virus): 9600 nM | AUC/dose (Plasma): 1050 pmol·h/mL

CCOC(=O)[C@@H](C)N[P@](=O)(OC[C@H]1O[C@@H](n2ccc(=O)[nH]c2=O)[C@](C)(Cl)[C@@H]1O)Oc1ccccc1
Ratio CC50/EC50 [1]: >39 | EC50 (Hepatitis C virus): 2550 nM

CC(C)(CO)C(=O)SCCOP(=O)(NCc1ccccc1)OC[C@H]1O[C@@H](n2cnc3c(=O)[nH]c(N)nc32)[C@](C)(O)[C@@H]1O (stereo partly specified)
AUC/dose (Liver): 275 pmol·h/g | Ratio CC50/EC50 [1]: >370 | EC50 (Hepatitis C virus): 203 nM | AUC/dose (Plasma): 45 pmol·h/mL

CC(C)C[C@H](N[P@@](=O)(OC[C@H]1O[C@@H](n2ccc(=O)[nH]c2=O)[C@](C)(Cl)[C@@H]1O)Oc1ccccc1)C(=O)OC(C)C
Ratio CC50/EC50 [1]: >8 | EC50 (Hepatitis C virus): 12600 nM

CC(C)(CO)C(=O)SCCO[P@](=O)(NCc1ccccc1)OC[C@H]1O[C@@H](n2ccc(=O)[nH]c2=O)[C@](C)(Cl)[C@@H]1O
AUC/dose (Liver): 96 pmol·h/g | Ratio CC50/EC50 [1]: >28 | EC50 (Hepatitis C virus): 3610 nM | AUC/dose (Plasma): 590 pmol·h/mL

CC(C)OC(=O)[C@@H](N[P@](=O)(OC[C@H]1O[C@@H](n2ccc(=O)[nH]c2=O)[C@](C)(Cl)[C@@H]1O)Oc1ccccc1)C(C)C
Ratio CC50/EC50 [1]: >1 | EC50 (Hepatitis C virus): > 100000 nM

C[C@H](N[P@](=O)(OC[C@H]1O[C@@H](n2ccc(=O)[nH]c2=O)[C@](C)(Cl)[C@@H]1O)Oc1ccccc1)C(=O)OCc1ccccc1
AUC/dose (Liver): 850 pmol·h/g | Ratio CC50/EC50 [1]: >1408 | EC50 (Hepatitis C virus): 71 nM | AUC/dose (Plasma): 2500 pmol·h/mL

C[C@@H](N[P@](=O)(OC[C@H]1O[C@@H](n2ccc(=O)[nH]c2=O)[C@](C)(Cl)[C@@H]1O)Oc1ccccc1)C(=O)OCc1ccccc1
AUC/dose (Liver): 6900 pmol·h/g | Ratio CC50/EC50 [1]: >122 | EC50 (Hepatitis C virus): 819 nM | AUC/dose (Plasma): 1700 pmol·h/mL

CCCCOC(=O)[C@@H](C)N[P@](=O)(OC[C@H]1O[C@@H](n2ccc(=O)[nH]c2=O)[C@](C)(Cl)[C@@H]1O)Oc1ccccc1
AUC/dose (Liver): 7200 pmol·h/g | Ratio CC50/EC50 [1]: >189 | EC50 (Hepatitis C virus): 528 nM | AUC/dose (Plasma): 1700 pmol·h/mL

C[C@@]1(O)[C@H](O)[C@@H](COP(=O)(O)OP(=O)(O)OP(=O)(O)O)O[C@H]1n1ccc(=O)[nH]c1=O
IC50 [3]: 81 nM

CC(C)(CO)C(=O)SCCO[P@@](=O)(NCc1ccccc1)OC[C@H]1O[C@@H](n2ccc(=O)[nH]c2=O)[C@](C)(Cl)[C@@H]1O
AUC/dose (Liver): 150 pmol·h/g | Ratio CC50/EC50 [1]: >25 | EC50 (Hepatitis C virus): 3990 nM | AUC/dose (Plasma): 930 pmol·h/mL

CCOC(=O)NCC(C)(C)C(=O)SCCOP1(=O)OC[C@H]2O[C@@H](n3ccc(=O)[nH]c3=O)[C@](C)(Cl)[C@@H]2O1 (single isomer, unassigned; 27a)
Ratio CC50/EC50 [1]: >285 | EC50 (Hepatitis C virus): 351 nM

CCOC(=O)[C@@H](C)N[P@@](=O)(OC[C@H]1O[C@@H](n2ccc(=O)[nH]c2=O)[C@](C)(Cl)[C@@H]1O)Oc1ccccc1
Ratio CC50/EC50 [1]: >12 | EC50 (Hepatitis C virus): 8140 nM

CCOC(=O)[C@@H](CC(C)C)N[P@@](=O)(OC[C@H]1O[C@@H](n2ccc(=O)[nH]c2=O)[C@](C)(Cl)[C@@H]1O)Oc1ccccc1
Ratio CC50/EC50 [1]: >3 | EC50 (Hepatitis C virus): 37400 nM

CC(C)OC(=O)[C@H](C)N[P@]1(=O)OC[C@H]2O[C@@H](n3ccc(=O)[nH]c3=O)[C@](C)(Cl)[C@@H]2O1
AUC/dose (Liver): 21 pmol·h/g | Ratio CC50/EC50 [1]: >197 | EC50 (Hepatitis C virus): 508 nM | AUC/dose (Plasma): 570 pmol·h/mL

C[C@@H](N[P@@](=O)(OC[C@H]1O[C@@H](n2ccc(=O)[nH]c2=O)[C@](C)(Cl)[C@@H]1O)Oc1ccccc1)C(=O)OCc1ccccc1
AUC/dose (Liver): 5600 pmol·h/g | Ratio CC50/EC50 [1]: >23 | EC50 (Hepatitis C virus): 4280 nM | AUC/dose (Plasma): 1400 pmol·h/mL

CCOC(=O)NCC(C)(C)C(=O)SCCO[P@@](=O)(NCc1ccccc1)OC[C@H]1O[C@@H](n2ccc(=O)[nH]c2=O)[C@](C)(Cl)[C@@H]1O
Ratio CC50/EC50 [1]: >86 | EC50 (Hepatitis C virus): 1160 nM

CC(C)OC(=O)[C@H](C)N[P@@](=O)(OC[C@H]1O[C@@H](n2ccc(=O)[nH]c2=O)[C@](C)(Cl)[C@@H]1O)Oc1ccccc1
AUC/dose (Liver): 840 pmol·h/g | Ratio CC50/EC50 [1]: >105 | EC50 (Hepatitis C virus): 953 nM | AUC/dose (Plasma): 970 pmol·h/mL

CCOC(=O)NCC(C)(C)C(=O)SCCO[P@](=O)(NCc1ccccc1)OC[C@H]1O[C@@H](n2ccc(=O)[nH]c2=O)[C@](C)(Cl)[C@@H]1O
Ratio CC50/EC50 [1]: >79 | EC50 (Hepatitis C virus): 1270 nM

CC(C)C[C@H](N[P@](=O)(OC[C@H]1O[C@@H](n2ccc(=O)[nH]c2=O)[C@](C)(Cl)[C@@H]1O)Oc1ccccc1)C(=O)OC(C)C
Ratio CC50/EC50 [1]: >90 | EC50 (Hepatitis C virus): 1110 nM

CC(C)OC(=O)[C@@H](C)NP(=O)(N[C@H](C)C(=O)OC(C)C)OC[C@H]1O[C@@H](n2ccc(=O)[nH]c2=O)[C@](C)(Cl)[C@@H]1O
AUC/dose (Liver): 490 pmol·h/g | Ratio CC50/EC50 [1]: >1 | EC50 (Hepatitis C virus): > 100000 nM | AUC/dose (Plasma): 210 pmol·h/mL

C[C@H](N[P@@](=O)(OC[C@H]1O[C@@H](n2ccc(=O)[nH]c2=O)[C@](C)(Cl)[C@@H]1O)Oc1ccccc1)C(=O)OCc1ccccc1
AUC/dose (Liver): 1200 pmol·h/g | Ratio CC50/EC50 [1]: >541 | EC50 (Hepatitis C virus): 185 nM | AUC/dose (Plasma): 1900 pmol·h/mL

CCOC(=O)NCC(C)(C)C(=O)SCCOP1(=O)OC[C@H]2O[C@@H](n3ccc(=O)[nH]c3=O)[C@](C)(Cl)[C@@H]2O1 (single isomer, unassigned; 27b)
AUC/dose (Liver): 3300 pmol·h/g | Ratio CC50/EC50 [1]: >1370 | EC50 (Hepatitis C virus): 73 nM

CC(C)OC(=O)[C@@H](N[P@@](=O)(OC[C@H]1O[C@@H](n2ccc(=O)[nH]c2=O)[C@](C)(Cl)[C@@H]1O)Oc1ccccc1)C(C)C
Ratio CC50/EC50 [1]: >1 | EC50 (Hepatitis C virus): > 100000 nM

CC(C)(CO)C(=O)SCCO[P@@]1(=O)OC[C@H]2O[C@@H](n3ccc(=O)[nH]c3=O)[C@](C)(Cl)[C@@H]2O1
AUC/dose (Liver): 3600 pmol·h/g | Ratio CC50/EC50 [1]: >240 | EC50 (Hepatitis C virus): 417 nM | AUC/dose (Plasma): 710 pmol·h/mL

CC(C)OC(=O)[C@H](C)N[P@](=O)(OC[C@H]1O[C@@H](n2ccc(=O)[nH]c2=O)[C@](C)(Cl)[C@@H]1O)Oc1ccccc1
AUC/dose (Liver): 560 pmol·h/g | Ratio CC50/EC50 [1]: >633 | EC50 (Hepatitis C virus): 158 nM | AUC/dose (Plasma): 1300 pmol·h/mL

CC(C)OC(=O)[C@@H](C)N[P@]1(=O)OC[C@H]2O[C@@H](n3ccc(=O)[nH]c3=O)[C@](C)(Cl)[C@@H]2O1
AUC/dose (Liver): 7500 pmol·h/g | Ratio CC50/EC50 [1]: >2 | EC50 (Hepatitis C virus): 42300 nM | AUC/dose (Plasma): 910 pmol·h/mL

CCOC(=O)[C@H](C)N[P@@](=O)(OC[C@H]1O[C@@H](n2ccc(=O)[nH]c2=O)[C@](C)(Cl)[C@@H]1O)Oc1ccccc1
AUC/dose (Liver): 840 pmol·h/g | Ratio CC50/EC50 [1]: >118 | EC50 (Hepatitis C virus): 845 nM | AUC/dose (Plasma): 1100 pmol·h/mL

CC(C)(CO)C(=O)SCCOP1(=O)OC[C@H]2O[C@@H](n3ccc(=O)[nH]c3=O)[C@](C)(Cl)[C@@H]2O1 (single isomer, unassigned)
AUC/dose (Liver): 5000 pmol·h/g | Ratio CC50/EC50 [1]: >403 | EC50 (Hepatitis C virus): 248 nM | AUC/dose (Plasma): 1300 pmol·h/mL

CC(C)OC(=O)[C@H](C)NP(=O)(N[C@@H](C)C(=O)OC(C)C)OC[C@H]1O[C@@H](n2ccc(=O)[nH]c2=O)[C@](C)(Cl)[C@@H]1O
Ratio CC50/EC50 [1]: >8 | EC50 (Hepatitis C virus): 12000 nM

CC(C)OC(=O)[C@H](C)N[P@@](=O)(OC[C@H]1O[C@@H](n2ccc(=O)[nH]c2=O)[C@](C)(F)[C@@H]1O)Oc1ccccc1
AUC/dose (Liver): 310 pmol·h/g | Ratio CC50/EC50 [1]: >48 | EC50 (Hepatitis C virus): 2080 nM | AUC/dose (Plasma): 320 pmol·h/mL

CCOC(=O)[C@H](C)N[P@](=O)(OC[C@H]1O[C@@H](n2ccc(=O)[nH]c2=O)[C@](C)(Cl)[C@@H]1O)Oc1ccccc1
AUC/dose (Liver): 400 pmol·h/g | Ratio CC50/EC50 [1]: >389 | EC50 (Hepatitis C virus): 257 nM | AUC/dose (Plasma): 1100 pmol·h/mL

Reference: ChEMBL document CHEMBL4043192, “The discovery of IDX21437: Design, synthesis and antiviral evaluation of 2'-α-chloro-2'-β-C-methyl branched uridine pronucleotides as potent liver-targeted HCV polymerase inhibitors” (Bioorg Med Chem Lett, 2017)
